Experimental data of several laboratories.
Compare with care: the assays were run in different laboratories.
Target: Ephrin type-A receptor 3 (EPHA3, Homo sapiens, UniProt P29320)
Residues used in one study (P29320 1-983): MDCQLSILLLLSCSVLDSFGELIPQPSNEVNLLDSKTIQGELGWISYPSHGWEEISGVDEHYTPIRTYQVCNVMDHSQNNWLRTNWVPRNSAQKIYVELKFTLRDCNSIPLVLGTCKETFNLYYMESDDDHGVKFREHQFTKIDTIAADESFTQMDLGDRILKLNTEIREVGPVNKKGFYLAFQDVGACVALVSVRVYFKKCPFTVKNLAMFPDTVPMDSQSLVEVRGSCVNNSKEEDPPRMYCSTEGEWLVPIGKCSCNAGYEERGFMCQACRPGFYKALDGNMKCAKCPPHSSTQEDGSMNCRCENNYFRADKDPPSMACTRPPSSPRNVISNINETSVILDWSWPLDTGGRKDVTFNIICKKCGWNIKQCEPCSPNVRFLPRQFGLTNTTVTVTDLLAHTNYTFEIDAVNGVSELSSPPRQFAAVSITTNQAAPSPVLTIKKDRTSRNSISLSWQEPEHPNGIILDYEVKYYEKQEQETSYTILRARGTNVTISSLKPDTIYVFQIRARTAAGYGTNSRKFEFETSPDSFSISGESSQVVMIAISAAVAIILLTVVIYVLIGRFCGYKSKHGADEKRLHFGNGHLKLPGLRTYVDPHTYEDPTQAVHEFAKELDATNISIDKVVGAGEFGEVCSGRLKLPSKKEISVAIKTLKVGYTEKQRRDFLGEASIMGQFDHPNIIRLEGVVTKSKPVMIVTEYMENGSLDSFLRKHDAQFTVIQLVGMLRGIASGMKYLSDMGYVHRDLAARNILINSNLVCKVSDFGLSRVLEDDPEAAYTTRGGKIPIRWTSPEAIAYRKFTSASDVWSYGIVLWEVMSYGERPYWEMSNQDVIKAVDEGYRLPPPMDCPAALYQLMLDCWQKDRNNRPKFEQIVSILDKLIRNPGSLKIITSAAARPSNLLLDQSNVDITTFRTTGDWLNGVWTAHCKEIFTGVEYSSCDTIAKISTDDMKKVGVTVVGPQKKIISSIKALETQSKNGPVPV

CCCS(=O)(=O)Nc1ccc(F)c(C(=O)c2c[nH]c3ncc(-c4ccc(Cl)cc4)cc23)c1F  inhibition (enzyme activity; inhibitor; 1 µM): < 10%
Cc1ccc(NC(=O)c2ccc(C)c(C(F)(F)F)c2)cc1C#Cc1nn(C2CCC(O)CC2)c2ncnc(N)c12 (centres unmarked)  remaining signal (cell-free assay; 10 µM): 3%
CCCCN(CCCC)C(=O)CN1C[C@@H](c2cc(OC)c3c(c2)OCO3)[C@H](C(=O)O)[C@H]1CC(C)(C)CCC  remaining binding (cell-free assay; competition with immobilised ligand; 1 µM): 95.3%
CNC(=O)c1cc2c(Oc3ccc(NC(=O)C4(C(=O)Nc5ccc(F)cc5)CC4)cc3)ccnc2cc1OC  inhibition (enzyme activity; inhibitor; radiometric; 1 µM): 95%
COc1ccc2c(c1)O[C@@H](c1ccc(OC)c(OC)c1)C[C@H]2NC(=O)C1(c2ccc3c(c2)OC(F)(F)O3)CC1  remaining binding (cell-free assay; competition with immobilised ligand; 1 µM): 91%
Nc1nc(Nc2ccc(S(N)(=O)=O)cc2)nn1C(=O)c1c(F)cccc1F  remaining signal (cell-free assay; 0.5 µM): 107%
CO[C@@H](C)c1c(Nc2ccc([C@@H](N(C)C(=O)C3CCS(=O)(=O)CC3)C(F)(F)F)cc2)cnc2cc(Cl)nn12  remaining binding (cell-free assay; competition with immobilised ligand; 1 µM): 90%
CN(c1nccc(-c2cnn3ncccc23)n1)C1CC1  remaining binding (binding; 1 µM): 100%
Cc1ccc(Nc2nccc(N(C)c3ccc4c(C)n(C)nc4c3)n2)cc1S(N)(=O)=O  inhibition (enzyme activity; inhibitor; 0.3 µM): 2%
O=C1Nc2ccc(Cl)cc2C1=Cc1cc(Cl)c(O)c(Cl)c1  remaining signal (cell-free assay; 0.5 µM): 82.5%
CN(C)C1CCN(CC#Cc2nn(C3CCCC3)c3nc(NCc4ccccc4)ncc23)C1 (centres unmarked)  inhibition (enzyme activity; inhibitor; FRET; 10 µM): -3%
CCN(CC)CCNC(=O)c1c(C)[nH]c(/C=C2\C(=O)Nc3ccc(F)cc32)c1C  remaining signal (cell-free assay; 0.5 µM): 84%
O=C(NCCCC1CCCCC1)c1ccc(CNC(=O)c2cnn(-c3ccccc3)c2C(F)(F)F)cc1  remaining binding (cell-free assay; competition with immobilised ligand; 0.1 µM): 91%
O=C(Nc1cnn(-c2csc(C(=O)NC3COC3)c2)c1)Nc1c(F)cccc1Cl  remaining activity (enzyme activity; inhibitor; 5 µM): 96.1%
CNC(=O)Nc1ccc2c(c1)CC[C@@]21OC(=O)N(CC(=O)N(Cc2ccc(F)cc2)[C@@H](C)C(F)(F)F)C1=O  remaining binding (cell-free assay; competition with immobilised ligand; 1 µM): 100%
CNC(=O)c1cc(Oc2ccc(NC(=O)Nc3ccc(Cl)c(C(F)(F)F)c3)cc2)ccn1  inhibition (enzyme activity; inhibitor; 0.3 µM): 11%
Cc1ccc(C(=O)NCc2ccsc2)cc1C#Cc1cn(C(C)C)c2ncnc(N)c12  activity vs control (enzyme activity; inhibitor; 1 µM): 45%
N#CC1(c2ccccn2)CCN(Cc2cc(C(=O)N3CCCC3)c(=O)n3ccccc23)CC1  remaining binding (cell-free assay; competition with immobilised ligand; 1 µM): 100%
CC(C)(C)c1nc(-c2cccc(NS(=O)(=O)c3c(F)cccc3F)c2F)c(-c2ccnc(N)n2)s1  remaining activity (enzyme activity; inhibitor; radiometric; 1 µM): 91%
Cc1nc(N2CC[C@@H](O)C2)ncc1-c1cc(C(F)(F)F)cc2[nH]ncc12  remaining binding (cell-free assay; competition with immobilised ligand; 1 µM): 94%
CSc1nc(C)c(-c2ccnc(Nc3ccc(N4CCOCC4)cc3)c2)[nH]1  inhibition (cell-free assay; inhibitor; 10 µM): -6.3%
N#CCCc1ccc2c(c1)-c1[nH]c3ccc([N+](=O)[O-])cc3c1CC(=O)N2  remaining signal (cell-free assay; 0.5 µM): 93.9%
CC(C)(O)[C@H]1CC[C@H](Nc2ccc3ncc(-c4cccc(C(F)(F)F)c4)n3n2)CC1  remaining activity (enzyme activity; inhibitor; 1 µM): 107%
